ChEMBL document CHEMBL1146199, “Daptomycin susceptibility of unusual gram-positive bacteria: comparison of results obtained by the Etest and the broth microdilution method” (2007)
In brackets after ≈: the same amount, converted by molar mass.

Assays:
Type in all cases: functional
[1] = test system: Listeria monocytogenes; test: Antimicrobial activity against Listeria monocytogenes by broth microdilution method
In short: (§1)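 MIC by CLSI broth microdilution in Mueller-Hinton broth. Daptomycin testing used broth supplemented with calcium at physiological level (50 μg/ml). Vancomycin and linezolid were tested from standard powders. Control strains were S. aureus ATCC 29213 and Enterococcus faecalis 29212.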

[2] = test system: Pediococcus; test: Antimicrobial activity against Pediococcus spp. by broth microdilution method; in short: as §1
[3] = test system: Leuconostoc; test: Antimicrobial activity against Leuconostoc spp. by broth microdilution method; in short: as §1
[4] = test system: Rhodococcus sp.; test: Antimicrobial activity against Rhodococcus spp. by broth microdilution method; details: Rhodococcus sp. (in: high G+C Gram-positive bacteria); in short: as §1
[5] = test system: Nocardia brasiliensis; test: Antimicrobial activity against Nocardis brasiliensis by broth microdilution method; in short: as §1
[6] = test system: Nocardia asteroides; test: Antimicrobial activity against Nocardia asteroides by broth microdilution method; in short: as §1
[7] = test system: Nocardia sp.; test: Antimicrobial activity against Nocardia spp. by broth microdilution method; in short: as §1
[8] = test system: Listeria monocytogenes; test: Antimicrobial activity against Listeria monocytogenes by Etest
In short: (§2)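 Daptomycin MIC read from an Etest strip carrying a daptomycin-plus-calcium gradient, run per manufacturer's instructions. Each isolate was compared with its broth microdilution MIC (Mueller-Hinton broth, 50 μg/ml calcium). Agreement was defined as within 1 twofold dilution. Mean log2 difference was tested by one-sample t test.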

[9] = test system: Pediococcus; test: Antimicrobial activity against Pediococcus spp. by Etest; in short: as §2
[10] = test system: Leuconostoc; test: Antimicrobial activity against Leuconostac spp. by Etest; in short: as §2
[11] = test system: Rhodococcus sp.; test: Antimicrobial activity against Rhodococcus spp. by Etest; details: Rhodococcus sp. (in: high G+C Gram-positive bacteria); in short: as §2
[12] = test system: Nocardia brasiliensis; test: Antimicrobial activity against Nocardis brasiliensis by Etest; in short: as §2
[13] = test system: Nocardia asteroides; test: Antimicrobial activity against Nocardia asteroids by Etest; in short: as §2
[14] = test system: Nocardia sp.; test: Antimicrobial activity against Nocardia spp. by Etest; in short: as §2

Row | MIC50 [1] [µg/mL] | MIC90 [1] [µg/mL] | MIC50 [2] [µg/mL] | MIC90 [2] [µg/mL] | MIC50 [3] [µg/mL] | MIC90 [3] [µg/mL] | MIC50 [4] [µg/mL] | MIC90 [4] [µg/mL] | MIC50 [5] [µg/mL] | MIC90 [5] [µg/mL] | MIC50 [6] [µg/mL] | MIC90 [6] [µg/mL] | MIC50 [7] [µg/mL] | MIC90 [7] [µg/mL] | SMILES | also measured
1 | 2 (≈ 5.93 µM) | 2 (≈ 5.93 µM) | 2 (≈ 5.93 µM) | 4 (≈ 11.9 µM) | 4 (≈ 11.9 µM) | 4 (≈ 11.9 µM) | 1 (≈ 2.96 µM) | 2 (≈ 5.93 µM) | 8 (≈ 23.7 µM) | 8 (≈ 23.7 µM) | 4 (≈ 11.9 µM) | 4 (≈ 11.9 µM) | 4 (≈ 11.9 µM) | 4 (≈ 11.9 µM) | CC(=O)NC[C@H]1CN(c2ccc(N3CCOCC3)c(F)c2)C(=O)O1 [LINEZOLID] | –
2 | 4 (≈ 2.47 µM) | 4 (≈ 2.47 µM) | 0.25 (≈ 0.154 µM) | 0.5 (≈ 0.309 µM) | 0.12 (≈ 0.074 µM) | 0.25 (≈ 0.154 µM) | > 64 | > 64 | > 64 | > 64 | > 64 | > 64 | > 64 | > 64 | CCCCCCCCCC(=O)N[C@@H](Cc1c[nH]c2ccccc12)C(=O)N[C@H](CC(N)=O)C(=O)N[C@@H](CC(=O)O)C(=O)N[C@@H]1C(=O)NCC(=O)N[C@@H](CCCN)C(=O)N[C@@H](CC(=O)O)C(=O)N[C@H](C)C(=O)N[C@@H](CC(=O)O)C(=O)NCC(=O)N[C@H](CO)C(=O)N[C@@H]([C@H](C)CC(=O)O)C(=O)N[C@@H](CC(=O)c2ccccc2N)C(=O)O[C@@H]1C | MIC50 [8]: 3 µg/mL (≈ 1.85 µM); MIC90 [8]: 4 µg/mL (≈ 2.47 µM); MIC50 [9]: 0.25 µg/mL (≈ 0.154 µM); MIC90 [9]: 0.5 µg/mL (≈ 0.309 µM); MIC50 [10]: 0.25 µg/mL (≈ 0.154 µM); MIC90 [10]: 0.5 µg/mL (≈ 0.309 µM); MIC50 [11]: 96 µg/mL (≈ 59.2 µM); MIC90 [11]: > 256 µg/mL; MIC50 [12]: > 256 µg/mL; MIC90 [12]: > 256 µg/mL; MIC50 [13]: > 256 µg/mL; MIC90 [13]: > 256 µg/mL; MIC50 [14]: > 256 µg/mL; MIC90 [14]: > 256 µg/mL

Row | SMILES | MIC50 [1] [µg/mL] | MIC90 [1] [µg/mL] | MIC50 [2] [µg/mL] | MIC90 [2] [µg/mL] | MIC50 [3] [µg/mL] | MIC90 [3] [µg/mL] | MIC50 [4] [µg/mL] | MIC90 [4] [µg/mL] | MIC50 [5] [µg/mL] | MIC90 [5] [µg/mL] | MIC50 [6] [µg/mL] | MIC90 [6] [µg/mL] | MIC50 [7] [µg/mL] | MIC90 [7] [µg/mL] | also measured
3 | CN[C@H](CC(C)C)C(=O)N[C@H]1C(=O)N[C@@H](CC(N)=O)C(=O)N[C@H]2C(=O)N[C@H]3C(=O)N[C@H](C(=O)N[C@H](C(=O)O)c4cc(O)cc(O)c4-c4cc3ccc4O)[C@H](O)c3ccc(c(Cl)c3)Oc3cc2cc(c3O[C@@H]2O[C@H](CO)[C@@H](O)[C@H](O)[C@H]2O[C@H]2C[C@](C)(N)[C@H](O)[C@H](C)O2)Oc2ccc(cc2Cl)[C@H]1O [VANCOMYCIN] | 1 (≈ 0.69 µM) | 1 (≈ 0.69 µM) | > 64 | > 64 | > 64 | > 64 | 1 (≈ 0.69 µM) | > 64 | > 64 | > 64 | > 64 | > 64 | > 64 | > 64 | –
